In the EternaBench riboswitch data:

Test system: MS2 coat protein
Assay: apparent Kd, MS2 coat protein; higher = weaker binding; RNA-MaP array
In short: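 With or without input ligand, designed RNAs transcribed on an Illumina sequencing chip from sequenced DNA templates were incubated at room temperature with fluorescently labeled MS2 coat protein at 1.5 nM to 3 μM. The buffer was Tris-HCl pH 7.5 with KCl, MgCl2, BSA, DTT, tRNA and Tween20, and incubation ran 0.8–1.5 h at the lowest and 10–20 min at the highest concentrations. Apparent Kd is reported as the median of fits to binding curves from individual clusters. Designs measured on fewer than 10 clusters are not included.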

[1] = designed as: OFF switch for flavin mononucleotide, no ligand
[2] = ligand present: flavin mononucleotide, designed as: OFF switch for flavin mononucleotide
[3] = designed as: ON switch for flavin mononucleotide, no ligand
[4] = ligand present: flavin mononucleotide, designed as: ON switch for flavin mononucleotide
[5] = designed as: ON switch for theophylline, no ligand
[6] = ligand present: theophylline, designed as: ON switch for theophylline

Sequence | apparent Kd [1] [nM] | apparent Kd [2] [nM] | apparent Kd [3] [nM] | apparent Kd [4] [nM] | other results
UAGGAUAACACAGGAUAUACCCUUGUCGUCGGUUCUAAAUUACAUGAGGAUCACCCAUGUCUAAGGUAGAAGGGUGUUUGCGGU | 31.6 | 29.6 | – | – | –
AUUUGACAUGAGGAUCACCCAUGUGACUUGUCGUGAGGAUAUUAUUGAAAUCUAUGUCAUUAAGAAGGCACAAUUU | – | – | 32.7 | 16.5 | –
CAUAGCAAAAGUGAUACCAGAGUUCGAGGGAACAUGAGGAUCACCCAUGUGCUUGUACAACUCCCUUGGCAGCACAGAGCAAUUA | – | – | – | – | apparent Kd [5]: 23.1 nM; apparent Kd [6]: 10.3 nM
GAAAGGGCAAAGAAGGAGGUCCGAGCUCGGCGCCUAGGAUAUUUCUUAACCACAUGAGGAUCACCCAUGUUGACUGUAGUGUGA | 31.5 | 29 | – | – | –
GCAGGUAAGUAGAAGGGUCGCACCAUACUGACGACAGGAUAUACUGUCCGAAACUCGUCAUUACAUGAGGAUCACCCAUGUUUA | 21.2 | 11.1 | – | – | –
UCUAGAUCAUCGUGACAUGAGGAUCACCCAUGUCUGCGGGCAAGAAGGUGGUCGUUGUCUAACACCAAGGAUAUUGAGGGAGGU | – | – | 51.5 | 30.4 | –
AAUUGGUGACUAGGAUAUUAGGGAUGGCCGUACUAAGAAGGAGUCGUGCUAACAUGAGGAUCACCCAUGUAUUGGAAGCCUUAA | 15.5 | 13.4 | – | – | –
UCAAUACAGUCGGCCGCCACUGUAACCAAACCUACAUACCAACAUGAGGAUCACCCAUGUUUAUACAGGACCGGGACCUCUAUGA | – | – | – | – | apparent Kd (designed as: ON switch for tryptophan, no ligand): 36.6 nM; apparent Kd (ligand present: tryptophan, designed as: ON switch for tryptophan): 28.5 nM
UAGUCGUGGGCAGGAUAUCACUUUAUGCCAAUAUGAGAAGGGCCGGUGACAAGGCGGGCGACCACAUGAGGAUCACCCAUGUAC | 79.6 | 47.9 | – | – | –
UUUAGACGGCAGAAGGCGGGCUCGCGCGGUGUACAUGAGGAUCACCCAUGUGUUUGCCAUCUACCCGAGGAUAUGCAGUGAUGG | – | – | 39.4 | 13.2 | –
CAAGAGUUAGAAGGAUAUACAAGAUGCUGAAAGAAACGUGAACAAAACAUGAGGAUCACCCAUGUGAAGAAGGUCAAAUAGAAA | 10.4 | 9.21 | – | – | –
AUGAGUAUUAAAGGAUAUCACUUAAUUGAUUGAUGAGAAGGUUAGAUGGCAUACAUGAGGAUCACCCAUGUGGUUUCAUGCGGU | 86.3 | 59.2 | – | – | –
ACGGGACAUGAGGAUCACCCAUGUUAGGAUAUACGAACUUCGCCGAACGUGACCAAUUGUAGAAGGAACUUGGU | 17.2 | 14 | – | – | –
CCGUCACAUGAGGAUCACCCAUGUGGUGAUACCAGCAGUCGACCCUGCCCUUGGCAGCACAUUAUCAUAAAAGCAAUCAGCAACG | – | – | – | – | apparent Kd [5]: 156 nM; apparent Kd [6]: 149 nM
UAGCCUCUUAGAGGAUAUUCAUAAGCACGCAAUGAAGAAGGCUAGGACAAGUGGGACAUGAGGAUCACCCAUGUGGGAAUAUGU | 43.3 | 36.8 | – | – | –
GCAUGGACAUGAGGAUCACCCAUGUGUCGCCCUGGACCCGUUAGAAGGCCGUUCCAGAGAACAACGGAGGAUAUAAUUACAGCC | – | – | 35.7 | 27 | –
AGCUCACAUGAGGAUCACCCAUGUCAAUUGUCAUCCUAUUGUAGAAGGCCGACACUGAUAUUAACGGAGGAUAUACGAGACAAU | – | – | 15.2 | 7.85 | –
UCCUACAAAGUCAGGAUAUUCGCACAGUCACGAGGGAAGAAGGGACAUGAGGAUCACCCAUGUAUUUACGCGUA | 20.4 | 27.2 | – | – | –
AGACCCUAGCAGAAGGCCCGCGACAUCCAAGAGGGAGGAUAUGCCACUAGAGCAAGCUUUGCACAUGAGGAUCACCCAUGUCCU | – | – | 132 | 56.6 | –
CCAGGGCUCGAGAAGGCCCGCGCGGUUCAGUACGUAGGUACAUGAGGAUCACCCAUGUCGGAUUGGGAGGAUAUCGAUUCUUGU | – | – | 335 | 80.1 | –
UGGAAAUGAAUAGGAUAUCAGUGUUGUCUAUAACAUGAGGAUCACCCAUGUUUCCAUUGGCCUCGUGAGAAGGAUUCUAGUAUU | – | – | 81.6 | 22.3 | –
UUUAGACCUCAACAUGAGGAUCACCCAUGUAAAUCUCUAUCGAGAAGGAAGGAAGGAACCUUGUCUUAGGAUAUCGACAAUUUC | – | – | 101 | 71.7 | –
